Assay results reported in paper PMC11250141 (RSC Advances, 2024).

What was measured:
[1] = DPPH˙ scavenging activity; conditions: 30 min, 515 nm; tested 10–100 µg mL^−1
In short: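 Test compound (10–100 µg mL⁻¹) or 80% methanol control was mixed 1:2 (v/v) with DPPH solution, shaken, and kept 30 min at room temperature in the dark. Absorbance was read at 515 nm. Scavenging % = 100 × (1 − A sample/A DPPH blank). Ferulic and syringic acids served as references. Run in triplicate.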

[2] = Cell viability; assay type: cell-based; conditions: human, Caco-2 cells
In short: (§1)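 Caco-2 and Vero cells were grown in DMEM with 10% FBS, and HUVEC in DMEM-F12 with 10% FBS, at 37 °C and 5% CO₂. Cells were seeded at 5.000 per well 24 h before treatment. Test compound was diluted from a 100 mM DMSO stock into 1% FBS medium at 1, 10, 30, 50, 100 and 150 µM. Controls were 10% DMSO and medium alone. At 24, 48 and 72 h, cells got resazurin (0.5 mg mL⁻¹ solution) for 4 h, read at ex 560/em 590 nm. IC50 was from curve fitting.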

[3] = Cell viability; assay type: cell-based; conditions: human, HUVEC cells
In short: as §1

[4] = Cell viability; assay type: cell-based; conditions: African green monkey, Vero cells
In short: as §1

[5] = SO + additive at 200 ppm; for T 5 (5% mass loss) / T 10 (10% mass loss) / T 50 (50% mass loss) / T onset (decomposition temperature: onset temperature): TGA in air
In short: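 Thermogravimetry of sunflower oil with 200 ppm test compound: about 10 mg oil in a Pt crucible was heated from ambient to 700 °C at 5 °C min⁻¹ in air (60 mL min⁻¹), with N₂ purge on the balance. Onset temperature and temperatures at 5, 10 and 50% mass loss came from TG/DTG curves and were compared with unsupplemented oil.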

[6] = Lipoperoxidation; conditions: 220 °C; for Reduction in secondary oxidation (TBARS) in comparison with SOcontrol / TBARS value: SO + additive 200 ppm; for TBARS value: 30 min
In short: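 Sunflower oil with 200 ppm test compound was heated on a hot plate at 25, 100, 180 and 220 °C for 30 min (ramp 2 °C min⁻¹). Oil (0.5 mL) was vortexed with TBA/TCA/HCl and centrifuged 3500 rpm for 5 min. Supernatant was heated 90 °C for 15 min and read at 535 nm against an MDA curve, as nmol MDA per mL oil. Unsupplemented oil was the control. Run in triplicate.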

[7] = Cytotoxic effect, summary over the three cell lines; assay type: cell-based; conditions: human (Caco-2, HUVEC); African green monkey (Vero), Caco-2, HUVEC and Vero cells
In short: as §1

Structure (SMILES) | Antioxidant capacity (DPPH), IC50 [1] | IC50 at 24 h [2] | IC50 at 48 h [2] | IC50 at 72 h [2] | IC50 at 24 h [3] | IC50 at 48 h [3] | IC50 at 72 h [3] | IC50 at 24 h [4] | IC50 at 48 h [4] | IC50 at 72 h [4] | IC50 [7] | other results
CCOc1ccc(/C=C/C(=O)O)cc1OC [Compound 3a, (E)-3-(4-Ethoxy-3-methoxyphenyl)acrylic acid] | 56.50 ± 2.38 µg/mL | > 100 µM | > 100 µM | > 100 µM | > 100 µM | > 100 µM | > 100 µM | > 100 µM | > 100 µM | > 100 µM |  | 
CCCOc1ccc(/C=C/C(=O)O)cc1OC [Compound 3b, (E)-3-(3-Methoxy-4-propoxyphenyl)acrylic acid] | 90.43 ± 1.63 µg/mL | > 100 µM | > 100 µM | > 100 µM | > 100 µM | > 100 µM | > 100 µM | > 100 µM | > 100 µM | > 100 µM |  | Difference of degradation temperature in comparison to SO at 5% mass loss [5]: 35 °C; Difference of degradation temperature in comparison to SO at 10% mass loss [5]: 25 °C; Difference of degradation temperature in comparison to SO at 50% mass loss [5]: 4 °C; T 5 (5% mass loss) [5]: 376 °C; T 10 (10% mass loss) [5]: 390 °C; T 50 (50% mass loss) [5]: 423 °C; T onset (decomposition temperature: onset temperature) [5]: 344 °C; Reduction in secondary oxidation (TBARS) in comparison with SOcontrol [6]: 5 times; TBARS value [6]: 8.88 nmol/mL
CCCCCOc1ccc(/C=C/C(=O)O)cc1OC [Compound 3c, (E)-3-(3-Methoxy-4-(pentyloxy)phenyl)acrylic acid] | >100 µg/mL | > 100 µM | > 100 µM | > 100 µM | > 100 µM | > 100 µM | > 100 µM | > 100 µM | > 100 µM | > 100 µM |  | T 5 (5% mass loss) [5]: 370 °C; T 10 (10% mass loss) [5]: 386 °C; T 50 (50% mass loss) [5]: 424 °C; T onset (decomposition temperature: onset temperature) [5]: 343 °C; Reduction in secondary oxidation (TBARS) in comparison with SOcontrol [6]: 6 times; TBARS value [6]: 7.68 nmol/mL; TBARS value (level of SO oxidation) ([6]; SO + additive): 7.68 nmol/L
CCCCCCOc1ccc(/C=C/C(=O)O)cc1OC [Compound 3d, (E)-3-(4-(Hexyloxy)-3-methoxyphenyl)acrylic acid] | >100 µg/mL | > 100 µM | > 100 µM | > 100 µM | > 100 µM | > 100 µM | > 100 µM | > 100 µM | > 100 µM | > 100 µM |  | 
CCCCCCCCOc1ccc(/C=C/C(=O)O)cc1OC [Compound 3e, (E)-3-(3-Methoxy-4-(octyloxy)phenyl)acrylic acid] | >100 µg/mL | > 100 µM | > 100 µM | 96.2 ± 1.1 µM | 90 ± 1.03 µM | 53.1 ± 1.02 µM | 54.4 ± 1.05 µM | > 100 µM | > 100 µM | > 100 µM | < 100 µM | 
CCCCCCCCCCOc1ccc(/C=C/C(=O)O)cc1OC [Compound 3f, (E)-3-(4-(Decyloxy)-3-methoxyphenyl)acrylic acid] | >100 µg/mL | > 100 µM | 88.7 ± 1.08 µM | 76.8 ± 1.08 µM | 55.6 ± 1.05 µM | 26.4 ± 1.06 µM | 25.4 ± 1.08 µM | > 100 µM | > 100 µM | > 100 µM | < 100 µM | 
COc1cc(C(=O)O)cc(OC)c1O [Compound 4, syringic acid, reference compound] | 4.53 ± 0.19 µg/mL |  |  |  |  |  |  |  |  |  |  | 
CCOc1c(OC)cc(C(=O)O)cc1OC [Compound 5a, 4-Ethoxy-3,5-dimethoxybenzoic acid] | 9.20 ± 0.91 µg/mL | > 100 µM | > 100 µM | > 100 µM | > 100 µM | > 100 µM | > 100 µM | > 100 µM | > 100 µM | > 100 µM |  | 
CCCOc1c(OC)cc(C(=O)O)cc1OC [Compound 5b, 3,5-Dimethoxy-4-propoxybenzoic acid] | 11.47 ± 0.58 µg/mL | > 100 µM | > 100 µM | > 100 µM | > 100 µM | > 100 µM | > 100 µM | > 100 µM | > 100 µM | > 100 µM |  | Increase of onset temperature of mass loss (Tonset) in comparison with SO [5]: 24 °C; T 5 (5% mass loss) [5]: 364 °C; T 10 (10% mass loss) [5]: 382 °C; T 50 (50% mass loss) [5]: 420 °C; T onset (decomposition temperature: onset temperature) [5]: 305 °C; Reduction in secondary oxidation (TBARS) in comparison with SOcontrol [6]: 5 times
CCCCCCOc1c(OC)cc(C(=O)O)cc1OC [Compound 5d, 4-(Hexyloxy)-3,5-dimethoxybenzoic acid] | >100 µg/mL | > 100 µM | > 100 µM | > 100 µM | > 100 µM | > 100 µM | > 100 µM | > 100 µM | > 100 µM | > 100 µM |  | 
CCCCCCCCOc1c(OC)cc(C(=O)O)cc1OC [Compound 5e, 3,5-Dimethoxy-4-(octyloxy)benzoic acid] | >100 µg/mL | > 100 µM | > 100 µM | > 100 µM | > 100 µM | 55.9 ± 1.06 µM | 53.3 ± 1.05 µM | > 100 µM | > 100 µM | > 100 µM | < 100 µM | 
CCCCCCCCCCOc1c(OC)cc(C(=O)O)cc1OC [Compound 5f, 4-(Decyloxy)-3,5-dimethoxybenzoic acid] | >100 µg/mL | > 100 µM | 70 ± 1.06 µM | 62.8 ± 1.07 µM | 47.2 ± 1.04 µM | 35.4 ± 1.04 µM | 29.3 ± 1.09 µM | > 100 µM | > 100 µM | > 100 µM | < 100 µM | 
